Data set [1] has as its target T1, Fatty-acid amide hydrolase 1 (Rattus norvegicus, UniProt P97612).
T1 sequence (P97612 whole entry): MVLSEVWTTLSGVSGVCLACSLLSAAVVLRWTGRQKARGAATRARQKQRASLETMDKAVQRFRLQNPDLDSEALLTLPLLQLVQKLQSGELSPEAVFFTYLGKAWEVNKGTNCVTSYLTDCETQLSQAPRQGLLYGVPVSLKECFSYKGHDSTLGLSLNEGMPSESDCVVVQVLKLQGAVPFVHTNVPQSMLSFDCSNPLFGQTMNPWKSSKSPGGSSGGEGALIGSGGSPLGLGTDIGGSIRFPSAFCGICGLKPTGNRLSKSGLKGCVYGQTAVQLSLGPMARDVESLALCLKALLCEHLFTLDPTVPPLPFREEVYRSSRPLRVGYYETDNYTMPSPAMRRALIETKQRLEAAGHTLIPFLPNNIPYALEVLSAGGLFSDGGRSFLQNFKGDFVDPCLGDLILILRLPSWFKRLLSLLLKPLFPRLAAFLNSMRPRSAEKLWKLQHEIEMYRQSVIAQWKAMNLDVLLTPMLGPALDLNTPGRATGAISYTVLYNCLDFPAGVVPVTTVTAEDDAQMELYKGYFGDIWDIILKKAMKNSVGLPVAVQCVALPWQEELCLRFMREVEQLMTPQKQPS
The data set is described as follows: Inhibition of rat FAAH assessed as kinact/Ki ratio incubated for 1 min in presence of glutamate dehydrogenase by 384-well format microplate reader assay.

Data set [2] concerns Mus musculus. The data set is described as follows: Antinociceptive activity in C57BL6/J mouse assessed as effect in locomotive activity at 1 to 10 mg/kg, po administered for 4 hrs. The settings on record: dose 1-10 mg/kg. The data set is classed as functional, organism-based. In outline: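 Male C57BL/6J mice, 7 weeks old, n = 8/group, dosed orally at 1 or 10 mg/kg in PEG 300 (4 ml/kg). Tetrad tested 4 h postdose: locomotor activity, tail-immersion thermal nociception, catalepsy (assessed 60 s), body temperature. Means ± S.E.M. versus vehicle.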

Data set [3] concerns Rattus norvegicus. The data set is described as follows: Antihyperalgesic activity in CFA induced Sprague-Dawley rat assessed as partial reduction of mechanical allodynia at 3 mg/kg, po in presence of CB2 antagonist SR144528 by von frey test. The class given is functional, organism-based. A digest of the protocol: (§1)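 Male Sprague-Dawley rats (200–250 g) given 150 μl CFA (1 mg/ml in mineral oil) intraplantar in the hind paw. Mechanical paw withdrawal thresholds read with Von Frey hairs on day 5 postinjection. Dosed orally as nanocrystalline suspension in 2% polyvinylpyrrolidone/0.15% SDS in water, 10 ml/kg. PWTs taken 4 h postdose for dose-response, or at 1, 2, 4, 8, 24 h for time course.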

In data set [4] the test system is Rattus norvegicus. The data set is described as follows: Antihyperalgesic activity in CFA induced Sprague-Dawley rat assessed as complete reduction of mechanical allodynia at 3 mg/kg, po in presence of CB1 antagonist SR141716 and CB2 antagonist SR144528 by von frey test. The class given is functional, organism-based. In outline: as §1
A short description of data set [5]: Brain concentration in rat at 1 mg/kg, po administered for 4 hrs by LC/MS analysis. The class given is ADME, organism-based. As to conditions: read-out: Ct. In outline: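 Rats dosed orally at 1 mg/kg. Plasma and brain concentrations measured at 1, 2, 4, 8 and 24 h.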
Data set [6] addresses T2, Fatty-acid amide hydrolase 1 (Rattus norvegicus) (UniProt P97612).
T2 sequence (whole entry): T1 sequence (P97612 whole entry)
The data set is described as follows: In vivo inhibition of FAAH in CFA induced Sprague-Dawley rat plasma assessed as elevation of OEA level at 1 mg/kg, po measured for 1 to 24 hrs. The class given is functional, organism-based. As to conditions: time 1-24 hrs.

The target of data set [7] is T2, Fatty-acid amide hydrolase 1 (Rattus norvegicus). The data set is described as follows: In vivo inhibition of FAAH in CFA induced Sprague-Dawley rat brain assessed as elevation of NAE level at 0.1 to 10 mg/kg, po. The data set is classed as functional, organism-based. The settings on record: dose 0.1-10 mg/kg. A digest of the protocol:
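Lipid (NAE) levels in rat brain and plasma measured by LC/MS after oral dosing in CFA rats; n = 3 rats/group. Time-course samples taken at 1, 2, 4, 8, 24 h after 1 mg/kg.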

Data set [8] has as its target T3, Fatty-acid amide hydrolase 1 (Homo sapiens, UniProt O00519).
T3 sequence (O00519 whole entry): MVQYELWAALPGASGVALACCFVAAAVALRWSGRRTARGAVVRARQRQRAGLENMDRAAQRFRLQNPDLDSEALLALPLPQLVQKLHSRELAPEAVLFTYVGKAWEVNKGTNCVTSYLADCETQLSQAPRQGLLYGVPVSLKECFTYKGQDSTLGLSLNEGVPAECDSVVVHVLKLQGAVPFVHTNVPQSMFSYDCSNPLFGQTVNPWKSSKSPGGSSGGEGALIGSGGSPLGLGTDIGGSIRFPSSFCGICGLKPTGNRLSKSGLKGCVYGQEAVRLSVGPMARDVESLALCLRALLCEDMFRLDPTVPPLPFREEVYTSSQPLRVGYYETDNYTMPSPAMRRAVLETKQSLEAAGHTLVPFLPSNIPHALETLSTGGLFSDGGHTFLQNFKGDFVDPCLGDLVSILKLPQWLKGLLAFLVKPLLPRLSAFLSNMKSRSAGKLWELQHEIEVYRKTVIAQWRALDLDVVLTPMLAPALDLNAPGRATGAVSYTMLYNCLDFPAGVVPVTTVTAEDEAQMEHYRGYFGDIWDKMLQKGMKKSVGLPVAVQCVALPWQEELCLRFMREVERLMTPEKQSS
The experiment in a line: Inhibition of human FAAH assessed as kinact/Ki ratio incubated for 1 min in presence of glutamate dehydrogenase by 384-well format microplate reader assay.

The target of data set [9] is T1, Fatty-acid amide hydrolase 1. The experiment in a line: Inhibition of rat FAAH assessed as kinact/Ki ratio incubated for 15 min in presence of glutamate dehydrogenase by 384-well format microplate reader assay.
The test system of data set [10] is Rattus norvegicus. The experiment in a line: Antihyperalgesic activity in MIA induced Sprague-Dawley rat assessed as reduction in mechanical allodynia at 3 mg/kg, po administered for 1 day and measured after 2 to 4 hrs. The class given is functional, organism-based. A digest of the protocol: (§2)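 Male Sprague-Dawley rats (220–270 g), isoflurane-anesthetized, given 2 mg MIA in 0.9% saline (50 μl) intra-articular into the knee. From day 14, oral dosing at 10 ml/kg once daily for 3 days in 4% 2-hydroxypropyl-β-cyclodextrin/1% ethanol in 0.01 M HCl. Celecoxib 30 mg/kg in 0.5% methylcellulose twice daily. Joint compression threshold by digital Randall-Selitto at 2 and 4 h postdose on days 1 and 3; n = 10/group.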

Data set [11] addresses T4, Fatty-acid amide hydrolase 1 (Homo sapiens) (UniProt O00519).
T4 sequence (whole entry): T3 sequence (O00519 whole entry)
The data set is described as follows: Inhibition of FAAH in human brain at 100 uM in presence of FP-rhodamine by competitive activity-based protein profiling method. The class given is tissue-based. A digest of the protocol:
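Competitive ABPP on human and mouse brain, liver and heart proteomes (membrane and soluble fractions), exposed to compound at 10 or 100 μM or to DMSO. Serine hydrolases were then labeled with FP-rhodamine. Gels were read by fluorescence scanning, and loss of band labeling (FAAH or other hydrolases by kDa) was judged.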

The subject of data set [12] is Rattus norvegicus. The experiment in a line: Antihyperalgesic activity in MIA induced Sprague-Dawley rat assessed as increased joint compression thresholds at 3 mg/kg, po administered once daily for 3 consecutive days and measured after 2 to 4 hrs. The data set is classed as functional, organism-based. The settings on record: time 3.0 day. In outline:
as §2

The test system of data set [13] is Rattus norvegicus. The data set is described as follows: Antihyperalgesic activity in CFA induced Sprague-Dawley rat assessed as inhibition of mechanical allodynia at 1 mg/kg, po measured for 1 to 24 hrs by von frey test. The class given is functional, organism-based. The settings on record: time 1-24 hrs. In outline: as §1
Data set [14] is described as follows: Tmax in rat at 5 mg/kg, po measured upto 24 hrs by LC/MS analysis. The data set is classed as ADME, organism-based. As to conditions: in vivo.
Data set [15] is described as follows: Plasma concentration in rat at 5 mg/kg, po by LC/MS analysis. The data set is classed as ADME, organism-based. The settings on record: in vivo.

Activity calls are given as the source filed them.

With `O=C(Nc1cccnn1)N1CCC(=Cc2cccc(Oc3ccc(C(F)(F)F)cn3)c2)CC1`, the IC50 in [1] was 43.1 nM; in data set [8], 50.4 nM; in [9] it was 26.7 nM. Further, in data set [2], the Activity result is “Non-Toxic”. For the same compound, the result in data set [3], in [4], in data set [10], in [12] and in data set [13] was Active. Moreover, the concentration at 4 h in data set [5] was determined as 870 nM. The inhibition result in [6], in [7] and in [11] was “Active” in each case. For the same compound, the Tmax in data set [14] was 2 h. The concentration in [15] turned out to be 2800 nM.

(Values after ChEMBL document CHEMBL5653606 (J Pharmacol Exp Ther, 2011).)
